Results reported in ChEMBL document CHEMBL1122318, “Aporphines. 50. Kinetics of solvolysis of N-(2-chloroethyl)norapomorphine, an irreversible dopamine receptor antagonist” (J Med Chem, 1983).
“And” between values parts separate entries of the source, which are not always exact repeats. Equal values may be shown once.

What was measured:
Assay type in all cases: ADME
[1] = Apparent rate of cyclization (kobsd) value at pH 8.00(in 0.1 M […]).
[2] = Half-life period at pH 5.60(in 0.1 M acetate).; conditions: 0.1 M acetate buffer, pH 5.6
In short: (§1)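 Buffers were 0.1 M sodium acetate titrated with 0.1 M acetic acid below pH 6.0, and NaH2PO4–Na2HPO4 (100 mM) at pH 6.0–8.0. Remaining NCA was quantified from peak heights against a 100–900 ng standard curve. First-order kobsd came from log[NCA] versus time over at least two half-lives.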

[3] = Apparent rate of cyclization (kobsd) value at pH 5.60(in 0.1 M acetate).; conditions: pH 5.6; in short: as §1
[4] = Half-life period at pH 6.50(in 0.1 M […]).; conditions: 0.1 M […] buffer, pH 6.5
[5] = Half-life period at pH 5.80(in 0.1 M acetate).; conditions: 0.1 M acetate buffer, pH 5.8; in short: as §1
[6] = Apparent rate of cyclization (kobsd) value at pH 6.75(in 0.1 M phosphate).; in short: as §1
[7] = Half-life period at pH 7.00(in 0.1 M […]).
[8] = Apparent rate of cyclization (kobsd) value at pH 6.00(in 0.1 M phosphate).; in short: as §1
[9] = Apparent rate of cyclization (kobsd) value at pH 5.40(in 0.1 M acetate).; conditions: pH 5.4; in short: as §1
[10] = Half-life period at pH 5.40(in 0.1 M acetate).; conditions: 0.1 M acetate buffer, pH 5.4; in short: as §1
[11] = Apparent rate of cyclization (kobsd) value at pH 6.50(in 0.1 M phosphate).; conditions: pH 6.5; in short: as §1
[12] = Half-life period at pH 6.75(in 0.1 M […]).; conditions: 0.1 M […] buffer
[13] = Apparent rate of cyclization (kobsd) value at pH 6.25(in 0.1 M phosphate).; in short: as §1
[14] = Half-life period at pH 6.00(in 0.1 M […]).; conditions: 0.1 M acetate buffer
[15] = Half-life period at pH 8.00(in 0.1 M […]).; conditions: 0.1 M […] buffer
[16] = Apparent rate of cyclization (kobsd) value at pH 7.00(in 0.1 M […]).
[17] = Half-life period at pH 7.50(in 0.1 M […]).; conditions: 0.1 M […] buffer, pH 7.5
[18] = Half-life period at pH 6.25(in 0.1 M […]).; conditions: 0.1 M […] buffer
[19] = Apparent rate of cyclization (kobsd) value at pH 5.80(in 0.1 M acetate).; conditions: pH 5.8; in short: as §1

Which k obs [1] does the source give for Oc1ccc2c(c1O)-c1cccc3c1[C@@H](C2)N(CCCl)CC3 here?
The k obs was 308 min⁻¹.

What about the half-life [2] of the same compound?
Its half-life is 141 min.

What about the k obs [3] of the same compound?
Its k obs is 49 min⁻¹.

And the half-life [4]?
The half-life was 39 min.

What about the half-life [5] of the same compound?
Its half-life is 107 min.

And the k obs [6]?
The k obs was 212 min⁻¹.

And the T1/2 [7]?
The T1/2 was 28 min.

What about the half-life ([7]; 0.1 M acetate buffer) of the same compound?
The half-life was 29 min.

What about the k obs [8] of the same compound?
The k obs was 97 min⁻¹.

And the k obs [9]?
The k obs was 36 min⁻¹.

What about the half-life [10] of the same compound?
Its half-life is 192 min.

And the k obs [11]?
The k obs was 175 min⁻¹.

And the half-life [12]?
Its half-life is 33 min.

What about the k obs [13] of the same compound?
The k obs was 152 min⁻¹.

What about the half-life [14] of the same compound?
The half-life was 71 min.

What about the half-life [15] of the same compound?
Its half-life is 22 min.

What about the k obs [16] of the same compound?
The k obs was 243 min⁻¹ and 252 min⁻¹.

And the half-life [17]?
The half-life was 24 min.

What about the half-life [18] of the same compound?
Its half-life is 45 min.

What about the k obs [19] of the same compound?
The k obs was 65 min⁻¹.
